Data on 18 compounds can be found in ChEMBL document CHEMBL1148214, “In-vitro cytotoxic activities of the major bromophenols of the red alga Polysiphonia lanosa and some novel synthetic isomers” (J Nat Prod, 2004).

The subject of assay [1] is HCT-116. The assay can be described thus: Cytotoxicity against human HCT116 cells after 96 hrs by MTT assay. It counts as functional, cell-based. In a few lines:
(§1)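 DLD-1 or HCT-116 cells in RPMI 1640 with 10% FCS, seeded at 1 × 10^4 cells mL-1 and incubated overnight at 37 °C, 5% CO2. Continuous 4-day drug exposure, drug in DMSO (max 0.1%), 8 wells per concentration. MTT 0.5 mg mL-1 for 4 h; formazan in DMSO read at 550 nm. IC50 taken as 50% growth inhibition versus control; 5FU positive control; triplicate.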
On the technique in general: Tetrazolium dyes change colour on reduction, which living cells bring about.

Assay [2] has as its system DLD-1. The assay can be described thus: Cytotoxicity against human DLD1 cells after 96 hrs by MTT assay. It counts as functional, cell-based. The arrangement: unit not given here. In a few lines: as §1
The test system of assay [3] is DLD-1. The assay can be described thus: Cell cycle arrest in human DLD1 cells assessed as accumulation at G2/M phase at 2.5 umol after 72 hrs by flow cytometry. Type of assay: functional. In a few lines: (§2)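 DLD-1 cells seeded at 5 × 10^4 cells mL-1 and grown 24 h at 37 °C, then exposed to drug for 72 h. Harvested by trypsinisation, fixed in 70% EtOH, suspended in PBS pH 7.3, RNase-treated and stained with propidium iodide for 30 min at 37 °C. DNA content measured by flow cytometry on 10 000 cells; percentage of cells in each cycle phase calculated.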
For orientation: Flow cytometry measures light scatter and fluorescence of single cells or particles in a stream.

The test system of assay [4] is DLD-1. The assay can be described thus: Cell cycle arrest in human DLD1 cells assessed as accumulation at G2/M phase at 5 umol after 72 hrs by flow cytometry. It counts as functional. In a few lines:
as §2

For assay [5], the system named is DLD-1. The assay can be described thus: Cell cycle arrest in human DLD1 cells assessed as accumulation at G0/G1 phase at 2.5 umol after 72 hrs by flow cytometry. It counts as functional. In a few lines:
as §2

In assay [6] the test system is DLD-1. The assay can be described thus: Cell cycle arrest in human DLD1 cells assessed as accumulation at S phase at 10 umol after 72 hrs by flow cytometry. Type of assay: functional. In a few lines: as §2
For assay [7], the system named is DLD-1. In words: Cytotoxicity against human DLD1 cells after 24 hrs by MTT assay. Type of assay: functional, cell-based. In a few lines:
(§3)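 DLD-1 cells seeded at 1 × 10^4 cells mL-1 and incubated overnight at 37 °C, 5% CO2. Drug was in DMSO (max 0.1% final) diluted in medium, 8 wells per concentration. After 1, 3 or 24 h the drug was removed, cells washed twice and grown in fresh medium to 4 days total. MTT at 0.5 mg mL-1 for 4 h; formazan dissolved in DMSO, absorbance read at 550 nm. IC50 determined relative to control survival; triplicate experiments.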

The subject of assay [8] is DLD-1. The assay can be described thus: Cytotoxicity against human DLD1 cells after 1 hr by MTT assay. It counts as functional, cell-based. In a few lines:
as §3

In assay [9] the test system is DLD-1. In words: Cell cycle arrest in human DLD1 cells assessed as accumulation at S phase at 2.5 umol after 72 hrs by flow cytometry. Type of assay: functional. In a few lines:
as §2

The test system of assay [10] is DLD-1. The assay can be described thus: Cell cycle arrest in human DLD1 cells assessed as accumulation at G0/G1 phase at 10 umol after 72 hrs by flow cytometry. Type of assay: functional. In a few lines:
as §2

Assay [11] concerns DLD-1. In words: Cell cycle arrest in human DLD1 cells assessed as accumulation at G0/G1 phase at 5 umol after 72 hrs by flow cytometry. Type of assay: functional. In a few lines: as §2
Assay [12] concerns DLD-1. In words: Cytotoxicity against human DLD1 cells after 3 hrs by MTT assay. Type of assay: functional, cell-based. Put shortly: as §3
Assay [13] relates to DLD-1. The assay can be described thus: Cell cycle arrest in human DLD1 cells assessed as accumulation at S phase at 5 umol after 72 hrs by flow cytometry. Type of assay: functional. In a few lines: as §2
The test system of assay [14] is DLD-1. In words: Cytotoxicity against human DLD1 cells at 8 umol after 96 hrs by MTT assay. Type of assay: functional, cell-based. In a few lines: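 DLD-1 cells exposed continuously for 4 days to drug at 8 µmol in DMSO-containing medium (max 0.1% DMSO). Survival measured by MTT at 0.5 mg mL-1 for 4 h, formazan read at 550 nm, and expressed as percentage of mean control absorbance.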

Assay [15] concerns DLD-1. In words: Cell cycle arrest in human DLD1 cells assessed as accumulation at G2/M phase at 10 umol after 72 hrs by flow cytometry. Type of assay: functional. Put shortly:
as §2

The source made the active and inactive calls. The calls are words filed in the database; no cut-off is given here.

Consider `CCOCc1cc(O)c(O)c(Br)c1Br` [ETHYL LANOSOL], for which the IC50 in assay [1] turned out to be 2.51 µmol; in assay [2], 13.5.

`O=Cc1cc(O)c(O)c(Br)c1Br` came in with an IC50 in assay [2] of 30.9.

As for `OCc1cc(O)c(O)c(Br)c1`, the IC50 in [2] came to 51.5.

For `CCCOCc1cc(O)c(O)c(Br)c1Br`, the values for the IC50 in assay [1] and in assay [2] were 1.32 µmol and 12.4, respectively.

Take `CCOCc1cc(Br)c(O)c(O)c1Br`: the results for the IC50 in assay [1] and in assay [2] were 1.54 µmol and 7.15, respectively.

`CCOCc1cc(O)c(O)c(Br)c1`: in [2], the IC50 was 35.1.

For `Oc1c(O)c(Br)c(Br)c(Br)c1Br` [TETRABROMOCATECHOL], the values for the IC50 in assay [1] and in assay [2] were 8.75 µmol and 6.43, respectively.

In [2], `COCc1cc(O)c(O)c(Br)c1` gave an IC50 of 35.3.

As to `CCCOCc1cc(Br)c(O)c(O)c1Br`, the Activity in assay [3] is 25.65%; in assay [4], 19.79%; in assay [5], 32.14%; in [6] it was 33.65%; in [9], 42.21%; in assay [10], 56.4%. The results for the Activity in [11], in assay [13] and in assay [15] were 19.65%, 60.56% and 9.95%, respectively. The IC50 was 2.71 µmol in assay [7]; 79.76 µmol in assay [8]; 77.98 µmol in assay [12]; 0.8 µmol in [1]; 1.72 in assay [2]. In addition, the outcome in assay [14] was Active.

On to `O=Cc1cc(O)c(O)c(Br)c1`, for which the IC50 in [2] turned out to be 27.9.

Take `COCc1cc(Br)c(O)c(O)c1Br`: the IC50 in assay [1] worked out at 3.48 µmol; in assay [2] it was 7.27.

Consider `COc1cc(C=O)cc(Br)c1O`, for which the IC50 in assay [2] is reported as greater than 200.

Turning to `OCc1cc(Br)c(O)c(O)c1Br`, the IC50 in assay [1] turned out to be 21.4 µmol; in [2], 15.

For `CCCOCc1cc(O)c(O)c(Br)c1`, the IC50 in assay [2] was found to be 26.3.

In [1], `O=c1[nH]cc(F)c(=O)[nH]1` [FLUOROURACIL] came in with an IC50 of 4.93 µmol.

In assay [1], `OCc1cc(O)c(O)c(Br)c1Br` [LANOSOL] had an IC50 of 20.4 µmol.

Compound `COCc1cc(O)c(O)c(Br)c1Br` returned an IC50 in [1] of 14.1 µmol.

Compound `O=Cc1cc(Br)c(O)c(O)c1Br` displayed an IC50 in assay [2] of 31.
